The subject of series [1] is Plasmodium berghei NAT (atovaquone-resistant strain). Nature of the series: Hematological analysis of P. berghei NAT-infected mice. In kind it is in vivo. Summed up: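 Same P. berghei NAT-infected ICR-1 mouse model: 10^7 infected erythrocytes given i.p., test compound or control drug once daily for 4 days from 1 dpi. Blood was taken at 3, 6, 9 and 12 dpi and run on an automated blood cell counter for WBC, RBC, haemoglobin and hematocrit.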

For series [2] the test system is unchanged. Nature of the series: 4-day suppression test in P. berghei NAT-infected ICR mice. In kind it is in vivo. Summed up:
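Female 7-week-old ICR-1 mice (6/group) infected i.p. with 10^7 P. berghei NAT-infected erythrocytes. Dosing began 1 dpi: test compound at 10, 20 or 30 mg/kg, once daily for 4 days. Controls were DHA 10, atovaquone 4 and chloroquine 10 mg/kg, given i.v. once daily for 4 days. Parasitemia was measured daily by FACS of tail blood. Weight and survival were recorded daily to 15 dpi.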

The subject of series [3] is Plasmodium falciparum 3D7. The series is classed as cell-based. To be noted: 3D7 (CQ Sensitive); relative to SKM13.
Series [4] deals with P. f K1 (CQ Resistant). In kind it is cell-based, Plasmodium falciparum. To be noted: relative to SKM13.
Series [5] can be described thus: In vitro cytotoxicity in Vero cells. In kind it is cell-based, African green monkey (Chlorocebus sp.). The note with it: African green monkey, Vero cells (kidney epithelial cells), CC50, Vero cell, mean ± SD. Summed up:
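Vero cells were pre-seeded 12 h, then exposed to serially diluted test compound or control drugs for 48 h. Viability was read with CellTiter 96 AQueous One reagent at 490 nm absorbance. CC50 was calculated from the concentration–response data.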

The subject of series [6] is eIF2α phosphorylation (ER stress response). Nature of the series: Western blotting of phosphorylated eIF2α in trophozoite lysates. The series is classed as cell-based, Plasmodium falciparum. The note with it: trophozoites treated 90 min, Western blot. In a few lines:
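P. falciparum trophozoite cultures (5% hematocrit, 5% parasitemia) were plated 10–12 h, then drug-treated at 37 °C. Parasites were freed with 0.15% saponin, lysed in RIPA, run on 10% Bis-Tris SDS-PAGE and transferred to PVDF. Blots were blocked in 5% BSA and probed overnight at 4 °C with anti-phospho-eIF2α (1:1000), anti-eIF2α (1:3000) and anti-PfEF1α (5 μg/mL) as loading control. Detection used HRP secondaries and ECL.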
(In general: Immunoblotting shows a protein as a band on a membrane.)

`O=C1C(O)=C([C@H]2CC[C@H](c3ccc(Cl)cc3)CC2)C(=O)c2ccccc21` [Atovaquone]: the WBC counts result in series [1] (4 mg/kg, compared with infected untreated mice (WBC increased at 9 to 12 dpi)) is given as “same pattern of haematological result”. Also, in series [2] (4 mg/kg), the body weight entry is on record as “decreased”. Besides, the parasitemia density result in series [2] (4 mg/kg i.v.) is “did not suppress parasitemia density”. The survival rate in series [2] (4 mg/kg i.v. once a day for four days, 15 dpi, ICR mice n = 6) was 33%.

What is called CC50 is the concentration giving 50% cytotoxicity. Read a high CC50 as better tolerance by the cells. Regarding `CCN(CC)CCCC(C)Nc1ccnc2cc(Cl)ccc12` (centres unmarked) [Chloroquine], the “Relative SI” value in series [3] was found to be 20.93; in series [4] it was 7.81. Further, the “WBC counts, HCT and Hgb” value in series [1] (10 mg/kg, infected mice, 3-12 dpi) is recorded as “did not affect”. In series [2] (10 mg/kg), the body weight result is on record as “maintained normal mouse body weight”. Also, in series [2] (10 mg/kg i.v., all observation period, p < 0.001), the “parasite density (parasitemia)” value was “significantly reduced”. For the same molecule, the CC50 at 48 h in series [5] stood at 120 ± 16.4 µM. The “phosphorylation of eIF2α” value in series [6] is reported as “did not increase phosphorylation of eIF2α”.

As for `C[C@H]1[C@@H](O)O[C@@H]2O[C@@]3(C)CC[C@H]4[C@H](C)CC[C@@H]1[C@@]24OO3` [DHA, Dihydroartemisinin], the “Relative SI” value was 4.84 in series [3] and 3.97 in series [4]. In addition, in series [5], it took 31.3 ± 8.94 µM to reach half-maximal cytotoxicity (CC50 at 48 h).

The values above are taken from article PMC9771833 (International Journal for Parasitology: Drugs and Drug …, 2022).
